{"data": "Experimental data pooled from the literature", "cell line": "MDA-MB-231", "observed": "cell growth or viability", "note": "Compare with care: the assays were run in different laboratories."}
{"SMILES": "CC(C)[C@@H]1NC(=O)/C(=C/c2cnc[nH]2)NC1=O", "test": "SRB", "IC50": "> 15 µM"}
{"SMILES": "O=[N+]([O-])c1ccc(NC(=S)N/N=C/c2cccc3cc4ccccc4nc23)cc1", "test": "MTT", "conditions": "48 h", "IC50": "> 50 µM"}
{"SMILES": "Cc1ccc(S(=O)(=O)n2cc(/C=N/NC(=O)c3cccc(Cl)c3)c3ccccc32)cc1", "test": "MTT", "conditions": "48 h", "IC50": "25.1 µM"}
{"SMILES": "Nc1nc2cc(CC[C@H]3C[C@@H](n4ccc5c(N)ncnc54)[C@H](O)[C@@H]3O)ccc2cc1Br", "test": "CCK-8", "conditions": "72 h", "IC50": "> 100 µM"}
{"SMILES": "O=C(Nc1ccccc1)Nc1ccc(Oc2nc3ccccc3n3cnnc23)cc1", "test": "MTT", "conditions": "24 h", "IC50": "> 68 µM"}
{"SMILES": "O=C1Nc2ccccc2/C1=N/N=C/c1cccc([N+](=O)[O-])c1", "test": "MTT", "conditions": "48 h", "IC50": "21.1 µg/mL"}
{"SMILES": "C=CC(C)(C)c1[nH]cnc1/C=C1/NC(=O)[C@H](C(C)C)NC1=O", "test": "SRB", "IC50": "> 15 µM"}
{"SMILES": "COc1ccc(-n2cc(CNC(=O)[C@@]3(C)[C@H](O)CC[C@@]4(C)[C@H]3CC[C@]3(C)[C@@H]4C(=O)C=C4[C@@H]5[C@@H](C)[C@H](C)CC[C@]5(C)CC[C@]43C)nn2)cc1", "test": "MTT", "conditions": "24 h", "IC50": "76.6 µM"}
{"SMILES": "S=C(N/N=C/c1cccc2cc3ccccc3nc12)Nc1ccccc1", "test": "MTT", "conditions": "48 h", "IC50": "> 50 µM"}
{"SMILES": "CCCc1cc2cc(-n3nc(C)c4c3CC(C)(C)CC4=O)cc(N3CCC(O)CC3)c2c(=O)[nH]1", "test": "MTS", "IC50": "3.82 µM"}
{"SMILES": "O=C(Nc1ccc(Oc2nc3ccccc3n3cnnc23)cc1)Nc1cccc(Cl)c1", "test": "MTT", "conditions": "24 h", "IC50": "33.6 µM"}
{"SMILES": "CO[C@H]1[C@H](O[C@H]([C@H]2O[C@@H](n3ccc(=O)[nH]c3=O)[C@H](O)[C@@H]2O)[C@H](NCCCNC(=O)[C@@H](NC(=O)[C@@H](NC(=O)N[C@H](C(=O)O)C(C)C)[C@@H]2CCN=C(N)N2)[C@@H](O)C(C)C)C(=O)O)O[C@H](CN)[C@H]1O", "test": "WST-1", "IC50": "> 35 µM"}
{"SMILES": "Cc1cc(NS(=O)(=O)c2ccc(NC(=O)/C(C#N)=C/c3ccc(N4CCCC4)cc3)cc2)no1", "test": "MTT", "conditions": "48 h", "IC50": "109 µM"}
{"SMILES": "C[C@H]1[C@H](C)CC[C@]2(C)CC[C@]3(C)C(=CC(=O)[C@@H]4[C@@]5(C)CC[C@@H](O)[C@](C)(C(=O)NCc6cn(-c7ccc(F)cc7)nn6)[C@@H]5CC[C@]43C)[C@H]12", "test": "MTT", "conditions": "24 h", "IC50": "71.4 µM"}
{"SMILES": "COc1cccc(NC(=S)N/N=C/c2cccc3cc4ccccc4nc23)c1", "test": "MTT", "conditions": "48 h", "IC50": "> 50 µM"}
{"SMILES": "Cc1ccc(S(=O)(=O)n2cc(/C=N/NC(=O)c3ccc([N+](=O)[O-])cc3)c3ccccc32)cc1", "test": "MTT", "conditions": "48 h", "IC50": "38.6 µM"}
{"SMILES": "C=CCn1c(=O)c2cnc(Nc3ccc(N4CCN(C)CC4)cc3)nc2n1-c1ccc2c(n1)[C@@](O)(CC)CC2", "test": "ATP luminescence", "conditions": "72 h", "IC50": "0.627 µM"}
{"SMILES": "Cc1ccc(S(=O)(=O)n2cc(/C=N/NC(=O)Cc3ccccc3C(F)(F)F)c3ccccc32)cc1", "test": "MTT", "conditions": "48 h", "IC50": "20.1 µM"}
{"SMILES": "COc1ccccc1/C=N/N=C1\\C(=O)Nc2ccccc21", "test": "MTT", "conditions": "48 h", "IC50": "26.3 µg/mL"}
{"SMILES": "Cc1cc(NS(=O)(=O)c2ccc(NC(=O)/C(C#N)=C/c3cccnc3)cc2)no1", "test": "MTT", "conditions": "48 h", "IC50": "184 µM"}
{"SMILES": "Nc1ccn([C@@H]2O[C@H](CO)[C@@H](O)C2(F)F)c(=O)n1", "test": "MTT", "conditions": "24 h", "IC50": "7.1 µg/mL"}
{"SMILES": "C[C@H]1[C@H](C)CC[C@]2(C)CC[C@]3(C)C(=CC(=O)[C@@H]4[C@@]5(C)CC[C@@H](O)[C@](C)(C(=O)NCc6cn(-c7ccccc7C(F)(F)F)nn6)[C@@H]5CC[C@]43C)[C@H]12", "test": "MTT", "conditions": "24 h", "IC50": "69.9 µM"}
{"SMILES": "Cc1sc2c(c1C)C(c1ccc(Cl)cc1)=N[C@@H](CC(=O)NCCCCNC(=O)COc1cccc3c1C(=O)N(C1CCC(=O)NC1=O)C3=O)c1nnc(C)n1-2 (stereo partly drawn)", "test": "CCK-8", "conditions": "72 h", "IC50": "1.14 µM"}
{"SMILES": "COc1cc([C@@H]2c3cc4c(cc3[C@@H](O[C@@H]3O[C@@H]5CO[C@@H](C)O[C@H]5[C@H](O)[C@H]3O)[C@H]3COC(=O)[C@H]23)OCO4)cc(OC)c1O", "test": "MTT", "conditions": "48 h", "IC50": "21.2 µM"}
{"SMILES": "C[C@H]1[C@H](C)CC[C@]2(C)CC[C@]3(C)C(=CC(=O)[C@@H]4[C@@]5(C)CC[C@@H](O)[C@](C)(C(=O)NCc6cn(-c7cccc(Br)c7)nn6)[C@@H]5CC[C@]43C)[C@H]12", "test": "MTT", "conditions": "24 h", "IC50": "61.5 µM"}
{"SMILES": "COc1ccc(C(=O)N/N=C/c2cn(S(=O)(=O)c3ccc(C)cc3)c3ccccc23)cc1", "test": "MTT", "conditions": "48 h", "IC50": "34.4 µM"}
{"SMILES": "Cc1cc(NS(=O)(=O)c2ccc(NC(=O)/C(C#N)=C/c3ccc(N4CCCCC4)cc3)cc2)no1", "test": "MTT", "conditions": "48 h", "IC50": "20 µM"}
{"SMILES": "COc1ccc(NC(=S)N/N=C/c2cccc3cc4ccccc4nc23)cc1", "test": "MTT", "conditions": "48 h", "IC50": "> 50 µM"}
{"SMILES": "Cc1ccc(S(=O)(=O)n2cc(/C=N/NC(=O)c3cccnc3)c3ccccc32)cc1", "test": "MTT", "conditions": "48 h", "IC50": "18.1 µM"}
{"SMILES": "CC1CCC(C(C)C)C(OC2=C(Cl)C(=O)c3ccccc3C2=O)C1 (stereo not drawn)", "test": "MTT", "conditions": "24 h", "IC50": "5 µg/mL"}
{"SMILES": "Cc1ccc(S(=O)(=O)n2cc(/C=N/NC(=O)c3cc4ccccc4cc3O)c3ccccc32)cc1", "test": "MTT", "conditions": "48 h", "IC50": "16.4 µM"}
{"SMILES": "C[C@H]1[C@H](C)CC[C@]2(C)CC[C@]3(C)C(=CC(=O)[C@@H]4[C@@]5(C)CC[C@@H](O)[C@](C)(C(=O)NCc6cn(-c7ccc(Cl)cc7)nn6)[C@@H]5CC[C@]43C)[C@H]12", "test": "MTT", "conditions": "24 h", "IC50": "106 µM"}
{"SMILES": "Cc1ccc(S(=O)(=O)n2cc(/C=N/NC(=O)c3ccccc3C)c3ccccc32)cc1", "test": "MTT", "conditions": "48 h", "IC50": "27.2 µM"}
{"SMILES": "COc1cccc2c1C(=O)c1c(O)c3c(c(O)c1C2=O)C[C@@](O)(C(=O)CO)C[C@@H]3O[C@H]1C[C@H](N)[C@H](O)[C@H](C)O1", "test": "MTT", "conditions": "24 h", "IC50": "7.19 µg/mL"}
{"SMILES": "Cc1ccc(S(=O)(=O)n2cc(/C=N/NC(=O)c3ccco3)c3ccccc32)cc1", "test": "MTT", "conditions": "48 h", "IC50": "29.6 µM"}
{"SMILES": "C[C@H]1[C@H](C)CC[C@]2(C(=O)O)CC[C@]3(C)C(=CC[C@@H]4[C@@]5(C)CC[C@H](O)C(C)(C)[C@@H]5CC[C@]43C)[C@H]12", "test": "MTT", "conditions": "24 h", "IC50": "15 µM"}
